From ChEMBL document CHEMBL1126079, “Synthesis, configuration, and calcium modulatory properties of enantiomerically pure 5-oxo-1,4,5,6,7,8-hexahydroquinoline-3-carboxylates” (J Med Chem, 1992) come the findings set out here.

The species entered for experiment [1] is Cavia porcellus. Briefly: (§1) Maximum inhibition of BaCl2-stimulated contraction of ileum of guinea pig. In kind it is functional. In outline: (§2)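 Each test substance was given as a single dose to the ileum preparation. BaCl2 contraction was elicited after a 10-min exposure. Between substances the tissue was washed until the initial state returned, then BaCl2 contraction was induced again.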

The species named for experiment [2] is Cavia porcellus. Briefly: Maximum inhibition of KCl-stimulated contraction of aortic strips of guinea pig. Type of experiment: functional, Aorta. In outline: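 Aortic strips were held in carbogen-perfused Tyrode solution at 37 °C under 2 g preload, and isometric contractions were recorded after amplification. Contractions were induced with KCl at 67 mmol/L bath concentration to test for antagonism. Between substances the preparation was washed back to its initial state before KCl was given again.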

The species named for experiment [3] is Cavia porcellus. Briefly: Intrinsic activity is the inhibition of contraction of guinea pig aorta strips value in comparison with nifedipine. In kind it is functional. In outline: (§3)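 Tissue sat in carbogen-perfused Tyrode solution at 37 °C under a 2 g preload, with isometric recording. KCl (67 mmol/L bath concentration) was added after each substance to test for antagonism, with washing back to the initial state between substances. EC50 and intrinsic activity were derived as in the paper's earlier section 1c.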

The species entered for experiment [4] is Cavia porcellus. Briefly: Intrinsic activity is the inhibition of contraction of guinea pig ileum value in comparison with nifedipine. In kind it is functional. In outline:
as §2

Experiment [5] is filed under the species Cavia porcellus. Briefly: Effect on BaCl2-stimulated contraction of ileum of guinea pig. In kind it is functional. The method in brief:
as §2

The species named for experiment [6] is Cavia porcellus. Briefly: Effect on KCl-stimulated contraction of aortic strips of guinea pig. Type of experiment: functional, Aorta. In outline: as §3
Experiment [7] is filed under the species Cavia porcellus. Briefly: Intrinsic activity value in comparison with nifedipine. Type of experiment: functional.
For experiment [8], the species on record is Cavia porcellus. The description is as §1. Type of experiment: functional. In outline:
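Guinea-pig ileum, single-dose technique: each test substance was added and left for 10 min before BaCl2 contractions were induced. Between substances the preparation was washed until the initial state returned, then BaCl2 contraction was induced again.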
This is another data set of the same source.

On to `COC(=O)C1=C(C)NC2=C(C(=O)CCC2)[C@@H]1c1ccc2c(c1)OCO2` (stereo in doubt; 9b), for which the results for the Max effect in the experiment filed under Cavia porcellus [1] and in the experiment listed under Cavia porcellus [2] were 89% and 84%, respectively. Also, the IA in the experiment filed under Cavia porcellus [3] was found to be 1.2; in the experiment filed under Cavia porcellus [4] it was 0.94. In the experiment filed under Cavia porcellus [5], this molecule came in with an EC50 of 22 µM.
`CO[C@@H](COC(=O)C1=C(C)NC2=C(C(=O)CCC2)[C@H]1c1ccc2c(c1)OCO2)c1ccccc1` had a Max effect in the experiment listed under Cavia porcellus [2] of 42%. In the experiment filed under Cavia porcellus [3], the IA is recorded as 0.6. In addition, the EC50 in the experiment listed under Cavia porcellus [6] is 4e-05 M l-1.
One may read the Inhibition as the change of the read-out against control, counted positive when it falls. Low readings indicate a weak effect, high ones a strong effect. Consider `COC(=O)C1=C(C)NC(C)=C(C(=O)OC)C1c1ccccc1[N+](=O)[O-]` [NIFEDIPINE], for which the Inhibition is listed as 70% in the experiment filed under Cavia porcellus [2] and 95% in the experiment filed under Cavia porcellus [8]. In the experiment listed under Cavia porcellus [7], this molecule registered an IA of 1. For the same molecule, the values for the EC50 in the experiment listed under Cavia porcellus [5] and in the experiment listed under Cavia porcellus [6] were 2e-08 M l-1 and 8.9e-09 M l-1, respectively.
Turning to `CO/C(O)=C1\C(C)=NC2=C(C(=O)CCC2)C1c1ccc2c(c1)OCO2` (racemic), the Max effect in the experiment filed under Cavia porcellus [1] worked out at 76%; in the experiment listed under Cavia porcellus [2], 73%. The IA turned out to be 1 in the experiment listed under Cavia porcellus [3] and 0.8 in the experiment filed under Cavia porcellus [4]. Moreover, the EC50 was 5e-05 M l-1 in the experiment listed under Cavia porcellus [5] and 2e-06 M l-1 in the experiment listed under Cavia porcellus [6].
On to `CO[C@H](COC(=O)C1=C(C)NC2=C(C(=O)CCC2)[C@@H]1c1ccc2c(c1)OCO2)c1ccccc1`, for which, in the experiment listed under Cavia porcellus [2], the Max effect is 70%. The molecule further yielded an IA in the experiment listed under Cavia porcellus [3] of 1. Besides, in the experiment filed under Cavia porcellus [6], the EC50 turned out to be 7.1e-06 M l-1.
Turning to `COC(=O)C1=C(C)NC2=C(C(=O)CCC2)[C@@H]1c1ccc2c(c1)OCO2` (stereo in doubt; 9a), the Max effect is recorded as 42% in the experiment filed under Cavia porcellus [1] and 38% in the experiment filed under Cavia porcellus [2]. Also, the IA in the experiment filed under Cavia porcellus [3] turned out to be 0.54; in the experiment filed under Cavia porcellus [4], 0.44. This molecule yielded an EC50 in the experiment listed under Cavia porcellus [5] of 25 µM.
